# Results taken from paper PMC7115506 (European Journal of Medicinal Chemistry, 2018).
# Assays:
# [1] = system: human leukemia K562 cells; experiment: MTT cytotoxic activity assay, K562; assay type: cell-based; settings: for IC50: read-out: IC50 K562, MTT, 48 h; for enhancement of potency compared to that of 2d: ratio to 2d, K562
# Procedure, shortened: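 K562 cells at 5 × 10^4 cells/ml were plated for 2 h, then exposed to test compound at 10–100,000 nM for 48 h. MTT (5 mg/mL stock) was added for a further 4 h and read on a plate reader. DMSO-treated controls were set as 100% viability. IC50 came from nonlinear regression over three independent assays.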
# liver cancer HepG2 cells = experiment: MTT cytotoxic activity assay, HepG2; assay type: cell-based, human; settings: read-out: IC50 HepG2
# K562 cells [2] = experiment: Flow cytometric analysis of apoptosis; assay type: cell-based, human; settings: 30 nM; 48 h
# Procedure, shortened: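 K562 cells (RPMI-1640, 10% FBS) were seeded in six-well plates and given DMSO or test compound at 30 or 300 nM for 0, 6, 12, 24 and 48 h. Cells were washed twice in ice-cold PBS, resuspended in binding buffer, then stained with Annexin V-FITC (10 min) and PI at 50 μg/mL (10 min) at room temperature in the dark. Flow cytometry with quadrant statistics.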
# HepG2 cells [3] = experiment: Wound healing assay; assay type: cell-based, human; settings: 48 h, DMSO 184.89 μm
# HepG2 cells [4] = experiment: Transwell assay; assay type: cell-based, human; settings: 10 nM, 30 nM, 100 nM; 24 h
# HUVEC cells = experiment: Tube forming assay on Matrigel; assay type: cell-based, human; settings: 10 nM, 30 nM, 100 nM; 12 h
# K562 cells [5] = experiment: Morphological changes by microscopy; assay type: cell-based, human; settings: 30 nM
# Procedure, shortened: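 K562 cells were kept in RPMI-1640 with 10% FBS, 2.05 mM glutamine and 1% penicillin/streptomycin at 37 °C and 5% CO2. They were exposed to test compound at 30 nM, and morphology was compared with DMSO-treated cells.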
Molecule,IC50 [1] [nM],IC50 (liver cancer HepG2 cells) [nM],enhancement of potency compared to that of 2d [1],further results
"1-(3,5-dimethylbenzyl)-5-(4-methoxyphenyl)indoline-2,3-dione [2p]",140 ± 30,410 ± 30,–,–
"1-(4-methoxybenzyl)-5-(thiophen-3-yl)indoline-2,3-dione [compound 4r]",80 ± 40,3670 ± 1400,–,–
"COc1ccc(-c2ccc3c(c2)C(=O)C(=O)N3Cc2ccccc2OC)cc1 [2o, 1-(2-methoxybenzyl)-5-(4-methoxyphenyl)indoline-2,3-dione]",–,–,8–25 folds,–
"COc1ccc(-c2ccc3c(c2)C(=O)C(=O)N3Cc2ccc(OC)c(OC)c2)cc1 [2q, 1-(3,4-dimethoxybenzyl)-5-(4-methoxyphenyl)indoline-2,3-dione]",–,–,8–25 folds,–
"COc1ccc(-c2ccc3c(c2)C(=O)C(=O)N3Cc2ccc3c(c2)OCO3)cc1 [2v, 1-(benzo[d] [1, 3]dioxol-5-ylmethyl)-5-(4-methoxyphenyl)indoline-2,3-dione]",–,–,8–25 folds,–
"COc1ccc(CN2C(=O)C(=O)c3cc(-c4ccc(OC)cc4)ccc32)cc1 [compound 2m, 1-(4-methoxybenzyl)-5-(4-methoxyphenyl)indoline-2,3-dione]",–,–,8–25 folds,"apoptotic rate of K562 cells (K562 cells [2]): 43.4%; The distance of migration (HepG2 cells [3]; 10 nM): 162.89 μm; The distance of migration (HepG2 cells [3]; 30 nM): 135.22 μm; The distance of migration (HepG2 cells [3]; 100 nM): 96.24 μm; effect on HepG2 cells migration (transwell) (HepG2 cells [4]): could inhibit the HepG2 cells migration and have a dose-dependent inhibitory effect; effect on tube formation of HUVEC cells (HUVEC cells): could inhibit the angiogenesis of HUVEC cells and have a dose-dependent inhibitory effect; morphological change: elongated cells (G2/M arrest morphology) (K562 cells [5]; 6 h, vs DMSO-treated cells): elongated cells increased significantly; morphological change: apoptotic cells (K562 cells [5]; 24 h): apoptotic cells were clearly observed"
"COc1ccc(CN2C(=O)C(=O)c3cc(-c4ccc(C(C)(C)C)cc4)ccc32)cc1 [compound 4e, 5-(4-(tert-butyl)phenyl)-1-(4-methoxybenzyl)indoline-2,3-dione]",–,–,–,drop of cytotoxic activity from that of 4k ([1]; ratio to 4k): 15 folds
(Z)-ethyl 2-(1-(4-methoxybenzyl)-5-(4-methoxyphenyl)-2-oxoindolin-3-ylidene)acetate [5d],1240 ± 540,3390 ± 270,–,–
(Z)-methyl 2-(1-(4-methoxybenzyl)-5-(4-methoxyphenyl)-2-oxoindolin-3-ylidene)acetate [5e],1900 ± 140,4730 ± 1240,–,–
